Published values of several laboratories.
Each line is one published result; the experiments were not run side by side.
Target: NUAK family SNF1-like kinase 1 (NUAK1, Homo sapiens, UniProt O60285)
Residues used in one study (O60285 1-661): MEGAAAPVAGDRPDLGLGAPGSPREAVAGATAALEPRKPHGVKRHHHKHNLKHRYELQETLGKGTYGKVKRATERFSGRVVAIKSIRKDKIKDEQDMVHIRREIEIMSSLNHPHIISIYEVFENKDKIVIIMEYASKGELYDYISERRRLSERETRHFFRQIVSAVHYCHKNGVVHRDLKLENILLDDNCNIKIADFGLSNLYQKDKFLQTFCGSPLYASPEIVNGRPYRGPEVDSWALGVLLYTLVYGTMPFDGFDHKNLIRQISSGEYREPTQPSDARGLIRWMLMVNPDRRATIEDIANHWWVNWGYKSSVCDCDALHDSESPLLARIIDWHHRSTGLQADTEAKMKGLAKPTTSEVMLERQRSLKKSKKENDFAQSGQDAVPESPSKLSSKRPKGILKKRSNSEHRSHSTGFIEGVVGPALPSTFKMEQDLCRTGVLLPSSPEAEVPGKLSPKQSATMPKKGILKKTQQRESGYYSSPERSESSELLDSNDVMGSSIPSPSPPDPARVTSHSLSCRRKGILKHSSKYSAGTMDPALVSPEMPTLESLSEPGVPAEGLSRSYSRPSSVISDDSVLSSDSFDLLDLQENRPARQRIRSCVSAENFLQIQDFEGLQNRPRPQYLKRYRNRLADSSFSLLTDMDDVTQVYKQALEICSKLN

SMILES	assay	setting	quantity	value
C1=C/COCc2cc(ccc2OCCN2CCCC2)Nc2nccc(n2)-c2cccc(c2)COC/1	cell-free assay	0.1 µM	remaining signal	39%
C=CC(=O)N1CCC[C@@H](n2nc(-c3ccc(Oc4ccccc4)cc3)c3c(N)ncnc32)C1	enzyme activity, inhibitor	1 µM	inhibition	10%
CCCCC(=O)Nc1ccc(-c2ccc3ncn(CCC)c(=O)c3c2)cn1	binding, competition with immobilised ligand	0.5 µM	remaining binding	73%
C=CC(=O)N1CCC([C@@H]2CCNc3c(C(N)=O)c(-c4ccc(Oc5ccccc5)cc4)nn32)CC1	enzyme activity, inhibitor	1 µM	inhibition	2%
COc1ccc2[nH]c3c4[nH]c5ccc(OC)cc5c4c4c(c3c2c1)C(=O)NC4=O	binding	1 µM	remaining binding	25%
CC(C)S(=O)(=O)c1ccc2nccc(Nc3ccc4sc(C5CCCC5)nc4c3)c2c1	enzyme activity, inhibitor	1 µM	activity vs control	108%
C[C@H]1CC[C@H](n2c3cnccc3c3cnc(Nc4ccc5c(n4)CCN(C(=O)CO)C5)nc32)CC1	cell-free assay	1 µM	remaining signal	72%
C#Cc1cc(-c2cc(Nc3nc(N[C@@H](C)c4ccc(F)cn4)ncc3Cl)n[nH]2)ccc1C=O	enzyme activity, inhibitor	0.2 µM	inhibition	17.1%
